In ChEMBL document CHEMBL1124254, “Pumiliotoxin alkaloids: relationship of cardiotonic activity to sodium channel activity and phosphatidylinositol turnover” (1988):

Key:
Type in all cases: functional
[1] = species on record: Mus musculus; assay: Phosphoinositide (PI) breakdown was measured in mouse atria at 10 uM
In short: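 Male mouse (20-25 g) right and left atria were prelabelled for 60 min at 37 °C in Krebs-Henseleit buffer (pH 7.4) with 1 μM [3H]inositol. LiCl (10 mM final) was added, and agents were added 15 min later at 10 μM for 30 min at 37 °C. [3H]inositol phosphates in the TCA extract were separated by anion exchange. Results are percent of control, two to four determinations ± SEM.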

[2] = species on record: Cavia porcellus; assay: Phosphoinositide breakdown in guinea pig brain synaptoneurosomes.; design: concentration or dose not given beside the values
In short: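 Guinea pig cerebral cortex synaptoneurosomes (~1 mg protein per tube) were labelled 60 min at 37 °C with 1 μM [3H]inositol in Krebs-Henseleit buffer (pH 7.4). LiCl was added, and agents were added 10 min later for 90 min at 37 °C under O2-CO2. [3H]inositol 1-phosphate was isolated by anion exchange and counted. Results are percent of control, means ± SEM (n = 3) or single values at 10 μM.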

[3] = species on record: Cavia porcellus; assay: Cardiotonic activity was measured in guinea pig atria at 54 uM concentration; Ranking
In short: (§1)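 Isolated atria suspended at 37 °C in Tyrode's solution aerated with O2-CO2 (95:5). After at least 1 h equilibration, cumulative dose-response curves for rate and force of spontaneous contractions were built by serial additions of alkaloid in methanol, at least 10 min apart. Effects given at 54 μM; values are averages of two to six experiments.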

[4] = species on record: Cavia porcellus; assay: Specific sodium influx was measured in guinea pig brain synaptoneurosomes at 100 uM concentration (10s of incubation)
[5] = species on record: Cavia porcellus; assay: Cardiotonic activity was measured in guinea pig atria at 54 uM concentration; Ranking -; in short: as §1
[6] = species on record: Cavia porcellus; assay: Cardiotonic activity was measured in guinea pig atria at 18 uM concentration; Ranking
In short: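 Isolated spontaneously beating atria held at 37 °C in Tyrode's solution gassed with 95:5 O2-CO2, equilibrated at least 1 h. Alkaloid was added serially in methanol, at least 10 min apart, to build cumulative dose-response curves. Rate and force of spontaneous contractions were recorded. Values are averages of two to six experiments.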

In the case of `CCC(O)/C(C)=C/C[C@@H](C)/C=C1\CN2CCC[C@H]2[C@@](C)(O)C1` (stereo not given in full), the Activity [1] is reported as 114%, the Activity [2] is reported as 172% and the Activity [3] is reported as “Ranking”. For the same compound, the Activity [4] was 0.72 nM (mg of protein)-1.
`C[C@H](/C=C1\CN2CCC[C@H]2[C@@](C)(O)C1)CCO` was tested, and the Activity [2] was 115% and the Activity [5] was “Ranking -”.
`CCCC[C@@H](C)/C=C1\CN2CCC[C@H]2[C@@](C)(O)C1` was tested, and the Activity [2] was 132% and the Activity [5] was “Ranking -”.
With `CC[C@H](O)/C(C)=C/C[C@@H](C)/C=C1\CN2CCC[C@H]2[C@@](C)(O)C1` the Activity [3] was “Ranking”.
In the case of `C[C@]1(O)C/C(=C/CCCCCCO)CN2CCC[C@H]21`, the Activity [2] is reported as 122% and the Activity [5] is reported as “Ranking -”.
For `CCC(OC)/C(C)=C/C[C@@H](C)/C=C1\CN2CCC[C@H]2[C@@](C)(O)C1` (stereo not given in full), the Activity [1] was 92%, the Activity [2] was 118% and the Activity [5] was “Ranking -”. For the same compound, the Activity [4] was 0.29 nM (mg of protein)-1.
`CCC(=O)/C(C)=C/C[C@@H](C)/C=C1\CN2CCC[C@H]2[C@@](C)(O)C1` was tested, and the Activity [2] was 109% and the Activity [5] was “Ranking -”.
In the case of `C=CCCCC/C=C1\CN2CCC[C@H]2[C@@](C)(O)C1`, the Activity [2] is reported as 112% and the Activity [5] is reported as “Ranking -”.
With `CC[C@H](O)/C(C)=C/C[C@@H](C)/C=C1\CN2CCC[C@H]2[C@@](C)(O)[C@@H]1O` the Activity [2] was 275% and the Activity [6] was “Ranking”.
For `C[C@@H](/C=C1\CN2CCC[C@H]2[C@@](C)(O)C1)CCOCc1ccccc1`, the Activity [2] was 102% and the Activity [5] was “Ranking -”.
With `C[C@@H](/C=C1\CN2CCC[C@H]2[C@@](C)(O)C1)CCO` the Activity [2] was 110% and the Activity [5] was “Ranking -”.
In the case of `C/C(=C\C[C@@H](C)/C=C1\CN2CCC[C@H]2[C@@](C)(O)[C@H]1O)[C@@H](O)[C@@H](C)O`, the Activity [2] is reported as 176% and the Activity [3] is reported as “Ranking”.
With `C/C(=C\C[C@@H](C)/C=C1\CN2CCC[C@H]2[C@@](C)(O)C1)[C@@H](O)[C@H](C)O` the Activity [3] was “Ranking”.
With `C/C(=C\C[C@@H](C)/C=C1\CN2CCC[C@H]2[C@@](C)(O)C1)[C@@H](O)[C@@H](C)O` the Activity [1] was 150%, the Activity [2] was 280% and the Activity [4] was 3.05 nM (mg of protein)-1.
With `CC(O)CC[C@@H](C)/C=C1\CN2CCC[C@H]2[C@@](C)(O)C1` (stereo not given in full) the Activity [2] was 129% and the Activity [3] was “Ranking”.
With `CCC[C@@H](C)/C=C1\CN2CCC[C@H]2[C@@](C)(O)[C@@H]1O` the Activity [2] was 138% and the Activity [3] was “Ranking”.
`CC[C@@H](O)/C(C)=C/C[C@@H](C)/C=C1\CN2CCC[C@H]2[C@@](C)(O)[C@@H]1O` was tested, and the Activity [2] was 137% and the Activity [3] was “Ranking”.
In the case of `C/C(=C\C[C@@H](C)/C=C1\CN2CCC[C@H]2[C@@](C)(O)C1)[C@H](O)[C@H](C)O`, the Activity [2] is reported as 129% and the Activity [3] is reported as “Ranking”.
With `CCC[C@H](C)/C=C1\CN2CCC[C@H]2[C@@](C)(O)[C@H]1O` the Activity [2] was 116% and the Activity [5] was “Ranking -”.
In the case of `C/C(=C\C[C@@H](C)/C=C1\CN2CCC[C@H]2[C@@](C)(O)[C@@H]1O)[C@@H](O)[C@@H](C)O`, the Activity [2] is reported as 304% and the Activity [6] is reported as “Ranking”.
With `C/C(=C\C[C@H](C)/C=C1\CN2CCC[C@H]2[C@@](C)(O)C1)[C@@H](O)[C@@H](C)O` the Activity [2] was 110% and the Activity [3] was “Ranking”.
